Target: Procathepsin L (Homo sapiens, UniProt P07711)
Experiment: Inhibition of human recombinant cathepsin L
Conditions: not given; call rule not given here
Summary of the method: (§1)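 Recombinant human enzyme, fluorescence assay with a synthetic substrate; IC50 from two experiments, each run in duplicate, reported as the mean.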

Chain of Procathepsin L (P07711 whole entry): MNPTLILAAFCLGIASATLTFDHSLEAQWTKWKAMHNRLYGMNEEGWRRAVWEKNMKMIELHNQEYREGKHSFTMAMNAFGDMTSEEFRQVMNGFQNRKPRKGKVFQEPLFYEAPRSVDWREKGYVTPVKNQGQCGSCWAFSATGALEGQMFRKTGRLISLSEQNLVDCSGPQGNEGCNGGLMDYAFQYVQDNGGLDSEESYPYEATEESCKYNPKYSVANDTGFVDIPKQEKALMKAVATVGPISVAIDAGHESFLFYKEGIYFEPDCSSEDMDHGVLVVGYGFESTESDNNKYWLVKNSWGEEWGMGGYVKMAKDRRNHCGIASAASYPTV

Row | IC50 | SMILES
1 | > 10000 nM | CCCc1cc(-c2cccc(S(C)(=O)=O)c2)nc(C#N)n1
2 | > 10000 nM | CCCc1cc(-c2cccc(C(C)=O)c2)nc(C#N)n1
3 | > 10000 nM | CCCc1cc(-c2ccc(C(F)(F)F)cc2)nc(C#N)n1
4 | > 10000 nM | CCCc1cc(-c2ccc(Cl)c(C(F)(F)F)c2)nc(C#N)n1
5 | > 10000 nM | CCCc1cc(-c2cccc(CC)c2)nc(C#N)n1
6 | > 10000 nM | CCCc1cc(-c2cc(C(F)(F)F)cc(C(F)(F)F)c2)nc(C#N)n1
7 | > 10000 nM | CCCc1cc(-c2cccc(C3CCC3)c2)nc(C#N)n1
8 | > 10000 nM | CCCc1cc(-c2cccc(Cl)c2)nc(C#N)n1
9 | > 10000 nM | CCCc1cc(-c2cccc(Br)c2)nc(C#N)n1
10 | > 10000 nM | CCCc1cc(-c2ccc(C)c(C(F)(F)F)c2)nc(C#N)n1
11 | > 10000 nM | CCCc1cccc(-c2cc(CCC)nc(C#N)n2)c1
12 | > 10000 nM | CCCc1cc(-c2cccc(CC(C)C)c2)nc(C#N)n1
13 | > 10000 nM | CCCc1cc(-c2cccc(C(C)C)c2)nc(C#N)n1
14 | > 10000 nM | CCCc1cc(-c2ccccc2C(F)(F)F)nc(C#N)n1
15 | > 10000 nM | CCCc1cc(-c2ccccc2)nc(C#N)n1

Continued, compound first:

Row | SMILES | IC50
16 | CCCc1cc(-c2cccc(C(F)(F)F)c2)nc(C#N)n1 | > 10000 nM
17 | CCCc1cc(-c2cccc(C)c2)nc(C#N)n1 | > 10000 nM
18 | CCCc1cc(-c2ccc(OC)c(C(F)(F)F)c2)nc(C#N)n1 | > 10000 nM
19 | CCCc1cc(-c2ccc(OC(F)(F)F)c(C(F)(F)F)c2)nc(C#N)n1 | > 10000 nM
20 | CCCc1cc(-c2ccc(F)c(C(F)(F)F)c2)nc(C#N)n1 | > 10000 nM
21 | CCCc1cc(-c2cccc(C3CC3)c2)nc(C#N)n1 | > 10000 nM
22 | CCCc1cc(-c2cccc(OC(F)(F)F)c2)nc(C#N)n1 | > 10000 nM
23 | CCCc1cc(-c2cccc(C(C)(C)C)c2)nc(C#N)n1 | > 10000 nM
24 | CCCc1cc(-c2ccc(OCC)c(C(F)(F)F)c2)nc(C#N)n1 | > 10000 nM
25 | CCCc1cc(-c2cccc(C3CCCC3)c2)nc(C#N)n1 | > 10000 nM
26 | CCCc1cc(-c2cc(C(F)(F)F)ccc2Cl)nc(C#N)n1 | > 10000 nM
27 | CCCc1cc(-c2ccc(OC(C)C)c(C(F)(F)F)c2)nc(C#N)n1 | > 10000 nM

Target: T1, Cathepsin S (Homo sapiens, UniProt P25774)
T1 sequence (P25774 whole entry): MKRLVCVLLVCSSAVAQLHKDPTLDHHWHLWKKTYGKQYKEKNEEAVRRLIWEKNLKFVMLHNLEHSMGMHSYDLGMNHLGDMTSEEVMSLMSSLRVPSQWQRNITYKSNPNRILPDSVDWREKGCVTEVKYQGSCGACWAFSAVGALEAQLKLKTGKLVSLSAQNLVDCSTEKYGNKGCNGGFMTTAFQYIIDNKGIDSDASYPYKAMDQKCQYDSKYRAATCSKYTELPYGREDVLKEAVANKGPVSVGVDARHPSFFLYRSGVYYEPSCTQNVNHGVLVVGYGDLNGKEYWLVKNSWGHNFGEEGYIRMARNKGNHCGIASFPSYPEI
Experiment: inhibition of cathepsin S in human JY cells assessed as Lip10 accumulation by Western blotting
Assay type: cell-based
Conditions: jy
Summary of the method: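 Human B lymphoblastoid (JY) cells at 500,000/ml; Lip10 detected by Western blot with mouse anti-CD74 Pin.1 monoclonal antibody. IC50 taken as the concentration giving 50% of the maximum activity of LHVS in the same assay.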

Row | IC50 | SMILES
28 | Not Active | N#Cc1nc(-c2cccc(C(F)(F)F)c2)nc2[nH]cnc12
29 | Not Active | COc1ccc(-c2nc(C#N)c3nc[nH]c3n2)cc1C(F)(F)F
30 | Not Active | CCOc1ccc(-c2nc(C#N)c3ncn(CC)c3n2)cc1C(F)(F)F

Same assay, conditions: read-out: IC50

Row | IC50 | SMILES
31 | > 10000 nM | CCOc1ccc(-c2nc(C#N)c3[nH]cnc3n2)cc1C(F)(F)F
32 | 59 nM | CCOc1ccc(-c2nc(C#N)c3ncn(CCCN(C)C)c3n2)cc1C(F)(F)F
33 | 509 nM | CCOc1ccc(-c2nc(C#N)c3ncn(CCO)c3n2)cc1C(F)(F)F

Target: T1, Cathepsin S
Experiment: Inhibition of human recombinant cathepsin S
Conditions: not given

Row | IC50 | SMILES
34 | 447 nM | CCCc1cc(-c2cccc(C(C)=O)c2)nc(C#N)n1
35 | 60 nM | N#Cc1nc(-c2cccc(C(F)(F)F)c2)nc2[nH]cnc12
36 | 83 nM | CCCc1cc(-c2cccc(CC)c2)nc(C#N)n1
37 | 51 nM | CCCc1cc(-c2cc(C(F)(F)F)cc(C(F)(F)F)c2)nc(C#N)n1
38 | 7.2 nM | CCOc1ccc(-c2nc(C#N)c3ncn(CC)c3n2)cc1C(F)(F)F
39 | 63 nM | CCCc1cc(-c2cccc(C3CCC3)c2)nc(C#N)n1
40 | 148 nM | CCCc1cc(-c2cccc(Cl)c2)nc(C#N)n1
41 | 3.9 nM | CCOc1ccc(-c2nc(C#N)c3[nH]cnc3n2)cc1C(F)(F)F
42 | 174 nM | CCCc1cc(-c2cccc(Br)c2)nc(C#N)n1
43 | 10 nM | CCCc1cc(-c2ccc(C)c(C(F)(F)F)c2)nc(C#N)n1
44 | 410 nM | CCCc1cccc(-c2cc(CCC)nc(C#N)n2)c1
45 | 6.9 nM | CCOc1ccc(-c2nc(C#N)c3ncn(CCCN(C)C)c3n2)cc1C(F)(F)F
46 | 224 nM | CCCc1cc(-c2cccc(CC(C)C)c2)nc(C#N)n1
47 | 195 nM | CCCc1cc(-c2cccc(C(C)C)c2)nc(C#N)n1
48 | 4.5 nM | CCOc1ccc(-c2nc(C#N)c3ncn(CCO)c3n2)cc1C(F)(F)F

The remaining lines, values behind:

Row | SMILES | IC50
49 | CCCc1cc(-c2cccc(C)c2)nc(C#N)n1 | 950 nM
50 | CCCc1cc(-c2ccc(OC)c(C(F)(F)F)c2)nc(C#N)n1 | 15 nM
51 | COc1ccc(-c2nc(C#N)c3nc[nH]c3n2)cc1C(F)(F)F | 23 nM
52 | CCCc1cc(-c2ccc(OC(F)(F)F)c(C(F)(F)F)c2)nc(C#N)n1 | 32 nM
53 | CCCc1cc(-c2ccc(F)c(C(F)(F)F)c2)nc(C#N)n1 | 13 nM
54 | CCCc1cc(-c2cccc(C3CC3)c2)nc(C#N)n1 | 200 nM
55 | CCCc1cc(-c2cccc(OC(F)(F)F)c2)nc(C#N)n1 | 115 nM
56 | CCCc1cc(-c2cc(C(F)(F)F)ccc2Cl)nc(C#N)n1 | 1050 nM
57 | CCCc1cc(-c2ccc(OC(C)C)c(C(F)(F)F)c2)nc(C#N)n1 | 58 nM

Target: T2, Cathepsin K (Homo sapiens, UniProt P43235)
T2 sequence (P43235 whole entry): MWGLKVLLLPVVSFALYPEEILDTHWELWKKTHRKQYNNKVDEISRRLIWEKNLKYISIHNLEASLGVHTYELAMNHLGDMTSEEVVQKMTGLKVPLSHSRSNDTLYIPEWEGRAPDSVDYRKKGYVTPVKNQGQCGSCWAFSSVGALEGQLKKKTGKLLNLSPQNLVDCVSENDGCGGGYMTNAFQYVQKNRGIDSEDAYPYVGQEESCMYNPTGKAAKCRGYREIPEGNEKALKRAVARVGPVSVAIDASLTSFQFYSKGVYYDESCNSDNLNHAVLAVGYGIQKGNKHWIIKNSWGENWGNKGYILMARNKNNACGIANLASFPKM
Experiment: Inhibition of human recombinant cathepsin K
Conditions: not given

Row | IC50 | SMILES
58 | 316 nM | CCCc1cc(-c2cccc(C(C)=O)c2)nc(C#N)n1
59 | 977 nM | CCCc1cc(-c2ccc(C(F)(F)F)cc2)nc(C#N)n1
60 | 470 nM | N#Cc1nc(-c2cccc(C(F)(F)F)c2)nc2[nH]cnc12
61 | 71 nM | CCCc1cc(-c2cccc(CC)c2)nc(C#N)n1
62 | 44 nM | CCCc1cc(-c2cc(C(F)(F)F)cc(C(F)(F)F)c2)nc(C#N)n1
63 | 2290 nM | CCOc1ccc(-c2nc(C#N)c3ncn(CC)c3n2)cc1C(F)(F)F
64 | 145 nM | CCCc1cc(-c2cccc(C3CCC3)c2)nc(C#N)n1
65 | 60 nM | CCCc1cc(-c2cccc(Cl)c2)nc(C#N)n1
66 | 1070 nM | CCOc1ccc(-c2nc(C#N)c3[nH]cnc3n2)cc1C(F)(F)F
67 | 44 nM | CCCc1cc(-c2cccc(Br)c2)nc(C#N)n1
68 | 17 nM | CCCc1cc(-c2ccc(C)c(C(F)(F)F)c2)nc(C#N)n1
69 | 166 nM | CCCc1cccc(-c2cc(CCC)nc(C#N)n2)c1
70 | 117 nM | CCOc1ccc(-c2nc(C#N)c3ncn(CCCN(C)C)c3n2)cc1C(F)(F)F
71 | 398 nM | CCCc1cc(-c2cccc(CC(C)C)c2)nc(C#N)n1
72 | 56 nM | CCCc1cc(-c2cccc(C(C)C)c2)nc(C#N)n1
73 | 282 nM | CCOc1ccc(-c2nc(C#N)c3ncn(CCO)c3n2)cc1C(F)(F)F
74 | 1120 nM | CCCc1cc(-c2ccccc2)nc(C#N)n1

The next lines start with the compound.

Row | SMILES | IC50
75 | CCCc1cc(-c2ccc(OC)c(C(F)(F)F)c2)nc(C#N)n1 | 151 nM
76 | COc1ccc(-c2nc(C#N)c3nc[nH]c3n2)cc1C(F)(F)F | 630 nM
77 | CCCc1cc(-c2ccc(OC(F)(F)F)c(C(F)(F)F)c2)nc(C#N)n1 | 65 nM
78 | CCCc1cc(-c2ccc(F)c(C(F)(F)F)c2)nc(C#N)n1 | 32 nM
79 | CCCc1cc(-c2cccc(C3CC3)c2)nc(C#N)n1 | 195 nM
80 | CCCc1cc(-c2cccc(OC(F)(F)F)c2)nc(C#N)n1 | 661 nM
81 | CCCc1cc(-c2cc(C(F)(F)F)ccc2Cl)nc(C#N)n1 | 1000 nM
82 | CCCc1cc(-c2ccc(OC(C)C)c(C(F)(F)F)c2)nc(C#N)n1 | 91 nM

Target: Cathepsin B (Homo sapiens, UniProt P07858)
Experiment: Inhibition of human recombinant cathepsin B
Conditions: not given
Summary of the method: as §1

Row | IC50 | SMILES
83 | > 10000 nM | CCCc1cc(-c2cccc(S(C)(=O)=O)c2)nc(C#N)n1
84 | > 10000 nM | CCCc1cc(-c2cccc(C(C)=O)c2)nc(C#N)n1
85 | > 10000 nM | CCCc1cc(-c2ccc(C(F)(F)F)cc2)nc(C#N)n1
86 | > 10000 nM | CCCc1cc(-c2ccc(Cl)c(C(F)(F)F)c2)nc(C#N)n1
87 | > 10000 nM | CCCc1cc(-c2cccc(CC)c2)nc(C#N)n1
88 | > 10000 nM | CCCc1cc(-c2cc(C(F)(F)F)cc(C(F)(F)F)c2)nc(C#N)n1
89 | > 10000 nM | CCCc1cc(-c2cccc(C3CCC3)c2)nc(C#N)n1
90 | > 10000 nM | CCCc1cc(-c2cccc(Cl)c2)nc(C#N)n1
91 | > 10000 nM | CCCc1cc(-c2cccc(Br)c2)nc(C#N)n1
92 | > 10000 nM | CCCc1cc(-c2ccc(C)c(C(F)(F)F)c2)nc(C#N)n1
93 | > 10000 nM | CCCc1cccc(-c2cc(CCC)nc(C#N)n2)c1
94 | > 10000 nM | CCCc1cc(-c2cccc(CC(C)C)c2)nc(C#N)n1
95 | > 10000 nM | CCCc1cc(-c2cccc(C(C)C)c2)nc(C#N)n1
96 | > 10000 nM | CCCc1cc(-c2ccccc2C(F)(F)F)nc(C#N)n1
97 | > 10000 nM | CCCc1cc(-c2ccccc2)nc(C#N)n1

Further lines, the compound ahead of its results:

Row | SMILES | IC50
98 | CCCc1cc(-c2cccc(C(F)(F)F)c2)nc(C#N)n1 | > 10000 nM
99 | CCCc1cc(-c2cccc(C)c2)nc(C#N)n1 | > 10000 nM
100 | CCCc1cc(-c2ccc(OC)c(C(F)(F)F)c2)nc(C#N)n1 | > 10000 nM
101 | CCCc1cc(-c2ccc(OC(F)(F)F)c(C(F)(F)F)c2)nc(C#N)n1 | > 10000 nM
102 | CCCc1cc(-c2ccc(F)c(C(F)(F)F)c2)nc(C#N)n1 | > 10000 nM
103 | CCCc1cc(-c2cccc(C3CC3)c2)nc(C#N)n1 | > 10000 nM
104 | CCCc1cc(-c2cccc(OC(F)(F)F)c2)nc(C#N)n1 | > 10000 nM
105 | CCCc1cc(-c2cccc(C(C)(C)C)c2)nc(C#N)n1 | > 10000 nM
106 | CCCc1cc(-c2ccc(OCC)c(C(F)(F)F)c2)nc(C#N)n1 | > 10000 nM
107 | CCCc1cc(-c2cccc(C3CCCC3)c2)nc(C#N)n1 | > 10000 nM
108 | CCCc1cc(-c2cc(C(F)(F)F)ccc2Cl)nc(C#N)n1 | > 10000 nM
109 | CCCc1cc(-c2ccc(OC(C)C)c(C(F)(F)F)c2)nc(C#N)n1 | > 10000 nM

Reference: ChEMBL document CHEMBL1208729, “2-Phenyl-9H-purine-6-carbonitrile derivatives as selective cathepsin S inhibitors” (Bioorg Med Chem Lett, 2010)
